# For part of these data: Results with a measured potency or affinity are listed apart. Activity calls are given as the source filed them.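 How the source made its calls, unless noted: active means calcium signal ratio cut to more than 3 SD under the fully stimulated control mean yet still positive, in both repeats and the primary screen; inactive means the rest.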
# Biological target: Short transient receptor potential channel 4 (Mus musculus) (UniProt Q9QUQ5)
# Test: inhibitors of mouse TRPC4 channel, confirmation, cell-based, second round, Fluo4, HEK293 TRPC4beta/mu-opioid, 1 µM (AID 2637);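 on inhibition: percent of integrated ratio relative to wells lacking test compound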
# Conditions: Fluo4 calcium flux, DAMGO, at 1 µM; stronger effect = higher value
# Summary of the method: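 Test system: HEK293 stable line co-expressing TRPC4beta and mu-opioid receptor. Compound dosing: single test compound concentration, 1 µM final. Measured by: Fluo4 calcium fluorescence, kinetic real-time read after baseline. Incubation: Fluo4 loading 45 min, compound exposure 110 s. Probe or stimulus: sequential submaximal then maximal DAMGO stimulation. Controls: ECmax and compound-free wells.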
# Short transient receptor potential channel 4 (Mus musculus), sequence (Q9QUQ5 whole entry, looked up): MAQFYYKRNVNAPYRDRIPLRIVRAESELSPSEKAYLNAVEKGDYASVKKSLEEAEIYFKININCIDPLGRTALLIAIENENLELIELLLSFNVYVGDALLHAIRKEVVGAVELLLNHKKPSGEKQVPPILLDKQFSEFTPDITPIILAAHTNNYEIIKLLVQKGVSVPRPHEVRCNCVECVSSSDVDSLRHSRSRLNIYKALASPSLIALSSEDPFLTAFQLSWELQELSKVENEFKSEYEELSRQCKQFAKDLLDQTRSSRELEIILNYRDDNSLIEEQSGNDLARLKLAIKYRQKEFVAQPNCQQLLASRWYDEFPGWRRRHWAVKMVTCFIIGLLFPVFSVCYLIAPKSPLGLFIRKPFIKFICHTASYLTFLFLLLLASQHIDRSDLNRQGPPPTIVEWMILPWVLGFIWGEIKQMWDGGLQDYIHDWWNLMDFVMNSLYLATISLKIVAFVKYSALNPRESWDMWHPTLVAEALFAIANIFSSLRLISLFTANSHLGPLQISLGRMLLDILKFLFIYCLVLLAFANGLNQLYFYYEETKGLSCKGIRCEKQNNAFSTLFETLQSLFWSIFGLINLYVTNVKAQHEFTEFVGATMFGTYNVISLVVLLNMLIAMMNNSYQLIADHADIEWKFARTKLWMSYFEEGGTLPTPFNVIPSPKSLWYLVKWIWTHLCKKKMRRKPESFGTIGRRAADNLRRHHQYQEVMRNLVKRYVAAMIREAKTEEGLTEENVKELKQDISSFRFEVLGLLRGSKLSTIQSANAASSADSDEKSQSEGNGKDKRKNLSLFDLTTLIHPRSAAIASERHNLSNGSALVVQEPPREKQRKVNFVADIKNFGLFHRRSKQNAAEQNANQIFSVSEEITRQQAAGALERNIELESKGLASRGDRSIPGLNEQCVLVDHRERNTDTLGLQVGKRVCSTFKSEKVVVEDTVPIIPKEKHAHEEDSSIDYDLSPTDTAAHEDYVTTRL
SMILES,inhibition,outcome
CC(C)C(NC(=O)c1ccc(C(C)(C)C)cc1)C(=O)NCC(c1ccccc1)N(C)C (stereo not drawn),70% (active),–
CN(C)CCCN(C(=O)c1ccc(S(=O)(=O)N2CCCC2)cc1)c1nc2c(F)cc(F)cc2s1,–,inactive
CCC1CCCCN1CCN1C(=O)C2C(C(=O)Nc3ccc(OC)cc3)C3C=CC2(O3)C1C(=O)NC1CCCCC1 (stereo not drawn),90% (active),–
Cc1cc(Nc2ccc(C)c(C)c2)c2ccccc2n1,42% (active),–
CCCc1nc2ccccc2n1Cc1ccccc1OC,–,inactive
CCCCOc1ccc(Nc2cc(Cl)ccc2C(=O)O)cn1,–,inactive
N#Cc1c(N)sc2c1CCCCCC2,44% (active),–
Cc1cc(OCc2cc(C(=O)NCCN3CCCCC3CO)no2)cc(C)c1Cl (stereo not drawn),–,inactive
Cc1cccc(C)c1-n1cccc1/C=C1\SC(=S)N(c2cccc(C(=O)O)c2)C1=O,–,inactive
Clc1ccc(COc2ccccc2CNCc2cccnc2)cc1,–,inactive
C=CCOc1ccc(C2CC(C)=NN2c2ccccc2)cc1 (stereo not drawn),44% (active),–
CCCCN=C(Nc1ccc(Cl)cc1)c1cccnc1,54% (active),–
OCc1ccccc1CNCc1ccccc1,52% (active),–
Cc1ccc(Nc2cc(C)nc3ccc(C)cc23)cc1,–,inactive
C=CCSc1nnc2n(-c3ccccc3OC)c(=O)c3c4c(sc3n12)CCC4,–,inactive
Cc1ccc(NC(=O)CN2CCc3ccccc3C2)cc1F,–,inactive
c1ccc(CN2CCN(Cc3c[nH]c4ccccc34)CC2)cc1,–,inactive
OCCNc1nc2ccccc2n1CCN1CCCCC1,–,inactive
COc1ccc(NC(=O)c2c[nH]n3c(=O)cc(C4CCN(C(=O)OC(C)(C)C)CC4)nc23)cc1Cl,41% (active),–
CC1CCCN1CC#CC(O)(c1ccccc1)c1ccccc1 (stereo not drawn),62% (active),–

SMILES,inhibition,outcome
CCOC(=O)c1c(N)sc(C(O)(C(F)(F)F)C(F)(F)F)c1-c1ccccc1,–,inactive
CCCCN(Cc1ccccc1)C(=O)C1CCN(Cc2sccc2C)CC1,46% (active),–
CCc1ccc2nc3nc(C)cc(C)c3c(N)c2c1,41% (active),–
Cc1ccc(C)c(S(=O)(=O)/N=C2\C=C(NS(=O)(=O)c3ccccc3)C(=O)c3ccccc32)c1,–,inactive
Cc1ccn2c(-c3csc(NCc4ccco4)n3)c(C)nc2c1,–,inactive
CCCCC(=O)N(c1ccc(C(=O)O)cc1)c1nc(-c2ccc(Cl)cc2)c(CC)s1,–,inactive
CC(=O)c1ccc2c(c1)N(C)c1ccccc1S2,–,inactive
Cc1ccc2c(c1)N(C(=O)CCC(=O)Nc1ccccc1Br)CC(C)O2 (stereo not drawn),46% (active),–
OCC1(CCCc2ccccc2)CCN(Cc2cc(F)ccc2F)CC1,–,inactive
CC(C)c1ccc(S(=O)(=O)/N=C2\C=C(NS(=O)(=O)c3ccccc3)C(=O)c3ccccc32)cc1,–,inactive
Cc1cc(NCc2ccccc2)nc(N2CCOCC2)n1,40% (active),–
CCOc1ccc(NC(=O)c2c[nH]n3c(=O)cc(C4CCN(C(=O)OC(C)(C)C)CC4)nc23)cc1,–,inactive
COCCn1c(SCc2cc(C(C)=O)ccc2OC)nc2cc(Cl)ccc2c1=O,–,inactive
CCc1cc(C(c2cccc(OC)c2)N2CCOCC2)c(NC(=O)c2ccccc2)s1 (stereo not drawn),–,inactive
CC(=O)Nc1ccc(S(=O)(=O)NC2=C(N3CCN(Cc4ccccc4)CC3)C(=O)c3ccccc3C2=O)cc1,40% (active),–
COc1ccc(C2=NN(C(=O)c3ccccc3)C(c3ccc(OC)c(OC)c3)C2)c(O)c1 (stereo not drawn),–,inactive
COc1cccc(CNC(=O)CCC2CCCN(Cc3cc(Cl)ccc3O)C2)c1 (stereo not drawn),–,inactive
Cc1c(CN2CCC(n3nccc3NC(=O)CCc3ccccc3)CC2)cnn1C,68% (active),–
CCOC(=O)C(C)Sc1nc2c(c(=O)[nH]c(=O)n2C)n1Cc1ccc(Cl)cc1 (stereo not drawn),68% (active),–

# Biological target: Short transient receptor potential channel 4 (Mus musculus) (UniProt Q9QUQ5)
# Test: mouse TRPC4 channel activators, dose response, cell-based, HEK293 TRPC4/mu-opioid, Fluo-4 calcium (AID 434937;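 active means primary screen activator hit with a dose response curve and TRPC4 channel activation at any tested dose; inactive means no activation, no dose response, or not a primary hit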)
# Conditions: HEK293 TRPC4 cells, Fluo-4 calcium fluorescence ratio; series mostly up to 20 µM; activation ratio: at the top concentration
row,SMILES,activation ratio
1,CC(C)C(NC(=O)c1ccc(C(C)(C)C)cc1)C(=O)NCC(c1ccccc1)N(C)C (stereo not drawn),12.3 (inactive)
2,CN(C)CCCN(C(=O)c1ccc(S(=O)(=O)N2CCCC2)cc1)c1nc2c(F)cc(F)cc2s1,110 (inactive)
3,CCC1CCCCN1CCN1C(=O)C2C(C(=O)Nc3ccc(OC)cc3)C3C=CC2(O3)C1C(=O)NC1CCCCC1 (stereo not drawn),32.8 (inactive)
4,Cc1cc(Nc2ccc(C)c(C)c2)c2ccccc2n1,13.2 (inactive)
5,CCCc1nc2ccccc2n1Cc1ccccc1OC,-0.8 (inactive)
6,CCCCOc1ccc(Nc2cc(Cl)ccc2C(=O)O)cn1,39.9 (inactive)
7,N#Cc1c(N)sc2c1CCCCCC2,0 (inactive)
8,Cc1cc(OCc2cc(C(=O)NCCN3CCCCC3CO)no2)cc(C)c1Cl (stereo not drawn),5.49 (inactive)
9,Cc1cccc(C)c1-n1cccc1/C=C1\SC(=S)N(c2cccc(C(=O)O)c2)C1=O,0.15 (inactive)
10,Clc1ccc(COc2ccccc2CNCc2cccnc2)cc1,14.9 (inactive)
11,C=CCOc1ccc(C2CC(C)=NN2c2ccccc2)cc1 (stereo not drawn),-1.74 (inactive)
12,CCCCN=C(Nc1ccc(Cl)cc1)c1cccnc1,-0.37 (inactive)
13,OCc1ccccc1CNCc1ccccc1,0.84 (inactive)
14,Cc1ccc(Nc2cc(C)nc3ccc(C)cc23)cc1,20.5 (inactive)
15,C=CCSc1nnc2n(-c3ccccc3OC)c(=O)c3c4c(sc3n12)CCC4,0.36 (inactive)
16,Cc1ccc(NC(=O)CN2CCc3ccccc3C2)cc1F,17.9 (inactive)
17,c1ccc(CN2CCN(Cc3c[nH]c4ccccc34)CC2)cc1,5.06 (inactive)
18,OCCNc1nc2ccccc2n1CCN1CCCCC1,1.21 (inactive)
19,COc1ccc(NC(=O)c2c[nH]n3c(=O)cc(C4CCN(C(=O)OC(C)(C)C)CC4)nc23)cc1Cl,-0.67 (inactive)
20,CC1CCCN1CC#CC(O)(c1ccccc1)c1ccccc1 (stereo not drawn),3.18 (inactive)

row,SMILES,activation ratio
1,CCOC(=O)c1c(N)sc(C(O)(C(F)(F)F)C(F)(F)F)c1-c1ccccc1,18.5 (inactive)
2,CCCCN(Cc1ccccc1)C(=O)C1CCN(Cc2sccc2C)CC1,0.87 (inactive)
3,CCc1ccc2nc3nc(C)cc(C)c3c(N)c2c1,-5.59 (inactive)
4,Cc1ccc(C)c(S(=O)(=O)/N=C2\C=C(NS(=O)(=O)c3ccccc3)C(=O)c3ccccc32)c1,15.1 (inactive)
5,Cc1ccn2c(-c3csc(NCc4ccco4)n3)c(C)nc2c1,-2.82 (inactive)
6,CCCCC(=O)N(c1ccc(C(=O)O)cc1)c1nc(-c2ccc(Cl)cc2)c(CC)s1,42.3 (inactive)
7,CC(=O)c1ccc2c(c1)N(C)c1ccccc1S2,-18.6 (inactive)
8,Cc1ccc2c(c1)N(C(=O)CCC(=O)Nc1ccccc1Br)CC(C)O2 (stereo not drawn),-1.5 (inactive)
9,OCC1(CCCc2ccccc2)CCN(Cc2cc(F)ccc2F)CC1,7.91 (inactive)
10,CC(C)c1ccc(S(=O)(=O)/N=C2\C=C(NS(=O)(=O)c3ccccc3)C(=O)c3ccccc32)cc1,17.9 (inactive)
11,Cc1cc(NCc2ccccc2)nc(N2CCOCC2)n1,0.96 (inactive)
12,CCOc1ccc(NC(=O)c2c[nH]n3c(=O)cc(C4CCN(C(=O)OC(C)(C)C)CC4)nc23)cc1,-1.07 (inactive)
13,COCCn1c(SCc2cc(C(C)=O)ccc2OC)nc2cc(Cl)ccc2c1=O,1.09 (inactive)
14,CCc1cc(C(c2cccc(OC)c2)N2CCOCC2)c(NC(=O)c2ccccc2)s1 (stereo not drawn),-1.26 (inactive)
15,CC(=O)Nc1ccc(S(=O)(=O)NC2=C(N3CCN(Cc4ccccc4)CC3)C(=O)c3ccccc3C2=O)cc1,38 (inactive)
16,COc1ccc(C2=NN(C(=O)c3ccccc3)C(c3ccc(OC)c(OC)c3)C2)c(O)c1 (stereo not drawn),-0.63 (inactive)
17,COc1cccc(CNC(=O)CCC2CCCN(Cc3cc(Cl)ccc3O)C2)c1 (stereo not drawn),-2.03 (inactive)
18,Cc1c(CN2CCC(n3nccc3NC(=O)CCc3ccccc3)CC2)cnn1C,51 (inactive)
19,CCOC(=O)C(C)Sc1nc2c(c(=O)[nH]c(=O)n2C)n1Cc1ccc(Cl)cc1 (stereo not drawn),-0.8 (inactive)

# Reference: PubChem BioAssay
